Test results: ChEMBL document CHEMBL3774374, “The Effect of Small Molecules on Sterol Homeostasis: Measuring 7-Dehydrocholesterol in Dhcr7-Deficient Neuro2a Cells and Human Fibroblasts” (J Med Chem, 2016)
Calls of active or inactive are those of the source. The calls are words filed in the database; no cut-off is given here.

Legend:
[1] = biological target: T1, Delta(24)-sterol reductase (Mus musculus) (UniProt Q8VCH6); test: Inhibition of DR24 in Dhcr7-deficient mouse Neuro2a cells assessed as decrease in 7-DHC levels at 1 uM by LC-MS/GC-MS analysis; format: cell-based
T1 sequence (whole entry): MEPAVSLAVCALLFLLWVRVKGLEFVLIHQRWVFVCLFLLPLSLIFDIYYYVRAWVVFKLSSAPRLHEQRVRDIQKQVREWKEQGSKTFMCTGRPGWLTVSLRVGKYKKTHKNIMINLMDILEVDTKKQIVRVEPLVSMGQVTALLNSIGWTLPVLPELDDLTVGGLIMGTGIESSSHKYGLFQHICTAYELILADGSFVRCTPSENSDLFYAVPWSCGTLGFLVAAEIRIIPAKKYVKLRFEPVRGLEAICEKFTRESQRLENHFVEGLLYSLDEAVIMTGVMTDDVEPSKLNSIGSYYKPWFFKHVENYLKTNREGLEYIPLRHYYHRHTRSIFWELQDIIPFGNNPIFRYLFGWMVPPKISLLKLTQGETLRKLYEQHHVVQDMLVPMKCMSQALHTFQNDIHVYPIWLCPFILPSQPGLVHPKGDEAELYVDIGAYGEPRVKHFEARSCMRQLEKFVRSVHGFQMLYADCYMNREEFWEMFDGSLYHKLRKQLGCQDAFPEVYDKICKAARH
Method in brief: (§1)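 Dhcr7-deficient Neuro2a cells (13000/well, 0.5% FBS medium) on predeposited compound, 24 h at 37 °C. Hoechst-stained and imaged to count cells. Lysed in methanol containing isotope-labelled sterol standards, derivatized with PTAD 20 min at RT, then isocratic C18 UPLC-MS/SRM. Remaining extract silylated with BSTFA for GC-MS, quantified against d7-cholesterol. Follow-up runs in triplicate.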

[2] = biological target: T1, Delta(24)-sterol reductase (Mus musculus); test: Inhibition of Dhcr24 in Dhcr7-deficient mouse Neuro2a cells assessed as increase in 7-dehydrodesmosterol levels at 1 uM by LC-MS/GC-MS analysis; format: cell-based; method in brief: as §1
[3] = biological target: T2, 3-beta-hydroxysteroid-Delta(8),Delta(7)-isomerase (Mus musculus) (UniProt P70245); test: Inhibition of delta 8-7 isomerase in Dhcr7-deficient mouse Neuro2a cells assessed as decrease in 7-DHC levels at 1 uM by LC-MS/GC-MS analysis; format: cell-based; method in brief: as §1
T2 sequence (whole entry): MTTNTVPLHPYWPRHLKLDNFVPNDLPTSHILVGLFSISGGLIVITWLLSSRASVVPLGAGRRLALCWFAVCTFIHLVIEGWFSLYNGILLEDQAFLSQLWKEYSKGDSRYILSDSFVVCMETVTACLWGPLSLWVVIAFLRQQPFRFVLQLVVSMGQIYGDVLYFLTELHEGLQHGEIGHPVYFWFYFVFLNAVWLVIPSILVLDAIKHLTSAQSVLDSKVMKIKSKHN

[4] = system: Fibroblast; test: Decrease in cholesterol levels in human SLOS fibroblasts at 10 nM after 5 days by LC-MS/GC-MS analysis; format: functional, cell-based
Method in brief: (§2)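 SLOS patient skin fibroblasts (passage 8–20) grown in 96-well plates in delipidated serum with compound for 5 days; three different SLOS lines. Sterols quantified by PTAD-derivatized UPLC-MS plus GC-MS; 7-DHC expressed as percentage of untreated cells.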

[5] = biological target: 3-beta-hydroxysteroid-Delta(8),Delta(7)-isomerase (Homo sapiens) (UniProt Q15125); test: Inhibition of delta 8-7 isomerase in human SLOS fibroblasts assessed as decrease in 7-DHC levels at 10 nM after 5 days by LC-MS/GC-MS analysis; method in brief: as §2
Sequence of 3-beta-hydroxysteroid-Delta(8),Delta(7)-isomerase (Homo sapiens) (Q15125 whole entry): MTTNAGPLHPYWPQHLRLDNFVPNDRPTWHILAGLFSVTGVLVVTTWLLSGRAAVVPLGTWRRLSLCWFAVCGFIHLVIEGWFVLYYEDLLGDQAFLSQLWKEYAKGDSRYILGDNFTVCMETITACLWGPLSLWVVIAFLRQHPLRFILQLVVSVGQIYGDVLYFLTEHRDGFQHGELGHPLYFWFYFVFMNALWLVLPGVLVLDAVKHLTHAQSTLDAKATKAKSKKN

[6] = biological target: T1, Delta(24)-sterol reductase (Mus musculus); test: Inhibition of C-24 reductase in Dhcr7-deficient mouse Neuro2a cells assessed as increase in desmosterol levels at 1 uM by LC-MS/GC-MS analysis; format: cell-based; method in brief: as §1
[7] = biological target: T3, Delta(24)-sterol reductase (Homo sapiens) (UniProt Q15392); test: Inhibition of DR24 in human SLOS fibroblasts assessed as decrease in 7-DHC levels at 10 nM after 5 days by LC-MS/GC-MS analysis; method in brief: as §2
T3 sequence (whole entry): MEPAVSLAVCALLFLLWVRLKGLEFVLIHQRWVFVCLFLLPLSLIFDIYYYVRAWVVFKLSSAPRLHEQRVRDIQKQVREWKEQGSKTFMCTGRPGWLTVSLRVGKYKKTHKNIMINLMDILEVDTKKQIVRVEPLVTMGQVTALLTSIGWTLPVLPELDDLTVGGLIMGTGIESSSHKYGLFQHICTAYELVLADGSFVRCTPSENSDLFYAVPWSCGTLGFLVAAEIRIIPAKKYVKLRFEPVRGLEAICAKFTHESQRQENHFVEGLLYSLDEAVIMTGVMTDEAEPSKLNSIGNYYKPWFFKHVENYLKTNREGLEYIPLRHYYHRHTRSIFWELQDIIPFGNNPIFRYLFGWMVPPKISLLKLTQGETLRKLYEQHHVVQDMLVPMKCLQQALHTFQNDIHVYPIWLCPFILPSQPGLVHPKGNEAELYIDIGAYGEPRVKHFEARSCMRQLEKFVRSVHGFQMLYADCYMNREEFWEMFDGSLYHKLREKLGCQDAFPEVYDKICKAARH

[8] = Cytotoxicity against human SLOS fibroblasts at 5 uM after 5 days by Cell Titer assay; format: cell-based; settings: fibroblast, 120 h
[9] = biological target: T3, Delta(24)-sterol reductase (Homo sapiens); test: Inhibition of DR24 in human SLOS fibroblasts assessed as decrease in 7-DHC levels at 100 nM after 5 days by LC-MS/GC-MS analysis
Method in brief: (§3)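 SLOS patient skin fibroblasts (passage 8–20; three different lines) grown in 96-well plates in delipidated serum with compound for 5 days. 7-DHC and cholesterol quantified by PTAD-derivatisation UPLC-MS with isotopic standards. Values expressed as percentage of 7-DHC in the same cells grown without compound.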

[10] = biological target: T2, 3-beta-hydroxysteroid-Delta(8),Delta(7)-isomerase (Mus musculus); test: Inhibition of delta 8-7 isomerase in mouse Neuro2a cells assessed as decrease in 7-DHC levels at 1 uM by LC-MS/GC-MS analysis; format: cell-based
Method in brief: (§4)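 Control Neuro2a cells (10000/well, 0.5% FBS) on compound, 24 h. Hoechst cell count, then methanol lysis with labelled standards (d7-7-DHC, 13C3-desmosterol, 13C3-lanosterol), PTAD derivatization 20 min at RT, UPLC-MS SRM. GC-MS of silylated extract for further sterols.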

[11] = biological target: T2, 3-beta-hydroxysteroid-Delta(8),Delta(7)-isomerase (Mus musculus); test: Inhibition of delta 8-7 isomerase in Dhcr7-deficient mouse Neuro2a cells assessed as decrease in cholesterol levels at 1 uM by LC-MS/GC-MS analysis; format: cell-based
Method in brief: (§5)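 Follow-up (verification) assay in 96-well plates, run as the 384-well screen, in triplicate, at varying compound concentrations. Cells counted by Hoechst imaging, washed with PBS, then lysed in MeOH with BHT/TPP and isotope standards (d7-Chol, d7-7-DHC, 13C3-Des, 13C3-Lan). Sterols derivatised with PTAD for 20 min at RT and quantified by C18 UPLC-MS (SRM). Remaining sample silylated with BSTFA and run on GC-MS, quantified against d7-Chol.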

[12] = biological target: T2, 3-beta-hydroxysteroid-Delta(8),Delta(7)-isomerase (Mus musculus); test: Inhibition of delta 8-7 isomerase in Dhcr7-deficient mouse Neuro2a cells assessed as increase in zymostenol levels at 1 uM by LC-MS/GC-MS analysis; format: cell-based; method in brief: as §5
[13] = biological target: 3-beta-hydroxysteroid-Delta(8),Delta(7)-isomerase (Homo sapiens) (UniProt Q15125); test: Inhibition of delta 8-7 isomerase in human SLOS fibroblasts assessed as decrease in 7-DHC levels at 100 nM after 5 days by LC-MS/GC-MS analysis; method in brief: as §3
[14] = biological target: T2, 3-beta-hydroxysteroid-Delta(8),Delta(7)-isomerase (Mus musculus); test: Inhibition of delta 8-7 isomerase in Dhcr7-deficient mouse Neuro2a cells assessed as increase in zymosterol levels at 1 uM by LC-MS/GC-MS analysis; format: cell-based; method in brief: as §5
[15] = biological target: T1, Delta(24)-sterol reductase (Mus musculus); test: Inhibition of DR24 in mouse Neuro2a cells assessed as decrease in 7-DHC levels at 1 uM by LC-MS/GC-MS analysis; format: cell-based; method in brief: as §4
[16] = biological target: T1, Delta(24)-sterol reductase (Mus musculus); test: Inhibition of DR24 in Dhcr7-deficient mouse Neuro2a cells assessed as increase in desmosterol levels at 100 nM by LC-MS/GC-MS analysis; format: cell-based; method in brief: as §5
[17] = biological target: T1, Delta(24)-sterol reductase (Mus musculus); test: Inhibition of DR24 in Dhcr7-deficient mouse Neuro2a cells assessed as increase in lanosterol levels at 100 nM by LC-MS/GC-MS analysis; format: cell-based; method in brief: as §5
[18] = system: N2a; test: Change in cholesterol level in Dhcr7-deficient mouse Neuro2a cells at 100 nM by LC-MS/GC-MS analysis; format: functional, cell-based; method in brief: as §5
[19] = system: Fibroblast; test: Increase in lanosterol levels in human SLOS fibroblasts at 1 uM by LC-MS/GC-MS analysis; format: functional, cell-based; method in brief: as §2
[20] = system: N2a; test: Increase in lanosterol levels in Dhcr7-deficient mouse Neuro2a cells at 1 uM by LC-MS analysis; format: functional, cell-based; method in brief: as §1
[21] = system: N2a; test: Decrease in lanosterol levels in mouse Neuro2a cells by LC-MS analysis; format: functional, cell-based; method in brief: as §4
[22] = system: N2a; test: Decrease in desmosterol levels in mouse Neuro2a cells by LC-MS analysis; format: functional, cell-based; method in brief: as §4
[23] = system: N2a; test: Increase in 7-DHC levels in Dhcr7-deficient mouse Neuro2a cells at 200 nM after 24 hrs by LC-MS analysis; format: functional, cell-based
Method in brief: (§6)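 384-well screen: Dhcr7-deficient Neuro2a cells (13000/well, 0.5% FBS) with compound at 20 or 200 nM (five wells each), 24 h at 37 °C. Cells counted after Hoechst imaging, then methanol lysis with d7-7-DHC standard, PTAD derivatization 20 min at RT, UPLC-MS SRM (7-DHC 560→365). Read-out is pg 7-DHC per cell.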

[24] = system: N2a; test: Increase in 7-DHC levels in mouse Neuro2a cells at 100 nM by LC-MS analysis; format: functional
Method in brief: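 Control Neuro2a cells in 96-well plates, treated at 1, 10 and 100 nM. 7-DHC measured by PTAD derivatization and UPLC-MS against deuterated 7-DHC standard; n > 3.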

[25] = biological target: T2, 3-beta-hydroxysteroid-Delta(8),Delta(7)-isomerase (Mus musculus); test: Inhibition of delta 8-7 isomerase in Dhcr7-deficient mouse Neuro2a cells assessed as decrease in 7-DHC levels at 20 nM after 24 hrs by LC-MS analysis; format: cell-based
Method in brief: (§7)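 384-well screen: Dhcr7-deficient Neuro2a cells (13000/well) dispensed in 0.5% FBS medium onto predeposited compound (five wells each at 20 and 200 nM) and incubated 24 h at 37 °C. Nuclei Hoechst-stained and counted by automated imaging. Cells lysed in MeOH with deuterated and 13C standards, then derivatised with PTAD for 20 min at RT. 7-DHC measured by isocratic UPLC-MS (SRM) and expressed as pg per cell; DMSO wells served as controls.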

[26] = biological target: T1, Delta(24)-sterol reductase (Mus musculus); test: Inhibition of DR24 in Dhcr7-deficient mouse Neuro2a cells assessed as decrease in 7-DHC levels at 200 nM after 24 hrs by LC-MS analysis; format: cell-based; method in brief: as §6
[27] = biological target: T1, Delta(24)-sterol reductase (Mus musculus); test: Inhibition of DR24 in Dhcr7-deficient mouse Neuro2a cells assessed as decrease in 7-DHC levels at 20 nM after 24 hrs by LC-MS analysis; format: cell-based; method in brief: as §6
[28] = biological target: T2, 3-beta-hydroxysteroid-Delta(8),Delta(7)-isomerase (Mus musculus); test: Inhibition of delta 8-7 isomerase in Dhcr7-deficient mouse Neuro2a cells assessed as decrease in 7-DHC levels at 200 nM after 24 hrs by LC-MS analysis; format: cell-based; method in brief: as §7

COc1ccc2c(c1)OC(C)(C)[C@@H](c1ccccc1)[C@@H]2c1ccc(OCCN2CCCC2)cc1 [LEVORMELOXIFENE]
inhibition [1]: Active
inhibition [2]: Active
inhibition [3]: Active
Activity [4]: inactive
inhibition [5]: Active
inhibition [6]: Active
inhibition [7]: Active
Activity [8]: Toxic

CN(C)CCOc1ccc(/C(=C(/CCCl)c2ccccc2)c2ccccc2)cc1 [TOREMIFENE]
inhibition [1]: Active
inhibition [9]: Active
inhibition [3]: Active
Activity (decrease in 7-DHC levels) [10]: Active
inhibition [11]: Active
inhibition [12]: Active
inhibition [13]: Active
inhibition [14]: Active
inhibition [15]: Active
Activity [8]: Toxic

CCC(COC(=O)c1cc(OC)c(OC)c(OC)c1)(c1ccccc1)N(C)C (stereo not drawn)
inhibition [1]: Active
inhibition [16]: Active
inhibition [17]: Active
Activity [18]: inactive

CC(=O)O[C@@]1(C(C)=O)CC[C@H]2[C@H]3C=C(C)C4=CC(=O)CC[C@]4(C)[C@H]3CC[C@@]21C
Activity [19]: Active
Activity [20]: Active

O=C1CCc2ccc(OCCCCN3CCN(c4cccc(Cl)c4Cl)CC3)cc2N1 [ARIPIPRAZOLE]
Activity [21]: Active
Activity [22]: Active
Activity [23]: Active
fold change (FC) [24]: 40

CCN(CC)CCOc1ccc(C(=C(Cl)c2ccccc2)c2ccccc2)cc1 [CLOMIPHENE]
inhibition [1]: Active
inhibition [25]: Active
inhibition [3]: Active
Activity [4]: inactive
Activity (decrease in 7-DHC levels) [10]: Active
inhibition [5]: Active
inhibition [26]: Active
inhibition [11]: Active
inhibition [12]: Active
inhibition [27]: Active
inhibition [14]: Active
inhibition [28]: Active
inhibition [7]: Active
Decrease in 7-DHC levels (active/inactive call) [15]: Active
Activity [8]: Non-toxic
